In ChEMBL document CHEMBL4513216, “Probing the Open Global Health Chemical Diversity Library for Multistage-Active Starting Points for Next-Generation Antimalarials” (ACS Infect Dis, 2020) one finds cytotoxicity data, which are given here for 98 compounds.

Each structure is given as a SMILES string.

A short description of the data set: Toxicity liver stage against HepG2, at 10uM. Format: cell-based. More on the design: test concentration 10 uM, cell line HepG2-A16-CD81EGFP. As to conditions: human, HepG2-A16-CD81EGFP cells; read-out: INHIBITION
In outline:
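Uninfected HepG2-A16-CD81EGFP cells, 3 × 10^3 per well, 1536-well, plated on prespotted compound at 10 μM final, parasite-free screening media added to match infected plates; puromycin 10 μM positive, DMSO 0.5% negative; run in parallel with 48 h PbLuc assay at 37 °C, 5% CO2; viability by CellTiter-Glo luminescence, normalized to controls.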
`CCOc1cc(C(=O)n2cc(C)cn2)cc(OCC)c1OCC`: the cytotoxicity at 10 µM stood at 8.29%. In the case of `Cc1nc(CC(C)C)sc1C(=O)N1CCC1` it was 15.8%; in that of `Cc1ccc(S(=O)(=O)N[C@H](CO)C(C)C)cc1N(C)C`, -5.53%.

Take `CCNC(=O)[C@@H]1C[C@@H](N)CN1Cc1ccc(Sc2ccc(C)cc2)o1`: the cytotoxicity at 10 µM was -53.4%. Regarding `Cc1ccc2c(ccn2CCC(=O)NC[C@@H]2CCCN3CCCC[C@H]23)c1`, the cytotoxicity at 10 µM was determined as 2.29%. With `Clc1ccccc1CN1CCc2nc(C3CCNCC3)ncc2C1`, the cytotoxicity at 10 µM is -36.6%. In the case of `CN1Cc2ccccc2CC2(CCN(Cc3nccn3C)CC2)C1=O` it was 7.81%; in that of `CC(=O)Nc1ccc(SCC(=O)NCC2CCCO2)nn1` (stereo not drawn), -16.7%. Take `C[C@]1(O)CCN(Cc2ncccc2F)C[C@@H]1Oc1cccc(F)c1`: the cytotoxicity at 10 µM is -1.37%. Take `CN1[C@H](CN2CCCC2)C[C@@H]2CN(C(=O)c3ccsc3)CC[C@@H]21`: the cytotoxicity at 10 µM is 0.847%. In the case of `Cc1cnn(C2CN(CCOc3ccccc3C#N)C2)c1` it was -8.88%; in that of `CCC(=O)N1CCC(c2nc(N3CCCCC3)ncc2S(C)(=O)=O)CC1`, 4.03%. As for `COCCCNC(=O)CN(C)C(=O)c1cc(C)ccc1O`, the cytotoxicity at 10 µM is -6.81%. In the case of `CCCS(=O)(=O)N1C[C@@H]2C[C@H](C(=O)N3CCOCC3)[C@H](C1)O2` it was -1.95%; in that of `CCn1cc(NC(=O)NCc2ccc3c(c2)OCCO3)cn1`, -7.71%. In the case of `COCCCN(Cc1cc(O)nc2ccccc12)C(=O)NC(C)C` it was 0.829%; in that of `CN(C)CC(C)(C)Cn1cnc(-c2ccccc2)c1-c1ncc[nH]1`, 9.21%; in that of `Cc1c(Br)cccc1C(=O)NCc1cnn(C)c1`, 3.15%. For `O=C(Cc1n[nH]c2ccccc12)N1CCC(Nc2cccnn2)CC1`, the cytotoxicity at 10 µM is -7.44%. In the case of `N#Cc1ccc(CN2CCCCC2Cn2cncn2)cc1` (stereo not drawn) it was -1.05%; in that of `COc1cc(NC(=O)NCC2CCCO2)cc(OC)c1OC` (stereo not drawn), -7.71%; in that of `Cc1ccccc1SCC(=O)NS(=O)(=O)c1ccc2c(c1)OCCO2`, -1.22%. In the case of `CC(C)c1nc(CN2CCCN(Cc3nccn3C)CC2)no1` it was 1.13%.

`COCC1N(C(=O)c2ccc3c(c2)OCCCO3)C2CCC1(O)CC2` (stereo not drawn): the cytotoxicity at 10 µM was -5.3%. With `CCN(C)S(=O)(=O)NCC1(c2cccc(Br)c2)CC1`, the cytotoxicity at 10 µM is 10.7%. In the case of `c1ccc(N2CC3(CCN(Cc4cccnc4)C3)C2)nc1` it was 1.11%; in that of `CNC(=O)CN1C(=O)CCC12CCCN(Cc1ccccn1)C2` (stereo not drawn), 4.5%; in that of `COCCO[C@H]1COCCN(Cc2ccc(OC)cc2)C1`, 9.71%.

Regarding `COc1ccc(S(=O)(=O)N2CCOC[C@H](Oc3cnccn3)C2)cc1`, the cytotoxicity at 10 µM stood at 10.4%. Take `O=C(NCC1CCOC1)Nc1ccc(Oc2cccc(F)c2)nc1` (stereo not drawn): the cytotoxicity at 10 µM was -5.01%. In the case of `Cc1noc(C(C)Nc2ccc3oc(C)nc3c2)n1` (stereo not drawn) it was 1.81%; in that of `O=C(Nc1nc2c(s1)CNCC2)C1CC1`, -0.0154%; in that of `CC(C)SCc1cccc(NC(=O)NC(C)c2nc[nH]n2)c1` (stereo not drawn), -45.2%. In the case of `Fc1ccc2c(c1)C1(CCNCC1)CC2OCC1CC1` (stereo not drawn) it was 4.92%; in that of `COCCCn1c(CN2CCCCO2)cnc1S(=O)(=O)C1CCCC1`, 4.24%. `CN1CCN(C[C@@H]2CN(C3Cc4ccccc4C3)C[C@@H]2CO)CC1`: the cytotoxicity at 10 µM turned out to be 8.29%. `Cc1nc2c(cc1C(=O)O)CCN(CC1CC1)CC2`: the cytotoxicity at 10 µM is -154%. In the case of `CS(=O)(=O)NCCC(=O)NC1CCc2nccn2C1` (stereo not drawn) it was 9.46%. Regarding `CNC(=O)NC(=O)Cn1cc(-c2ccccc2)cn1`, the cytotoxicity at 10 µM is 3.37%. In the case of `CN(C)C(=O)N[C@@H]1CN(C2CCOCC2)[C@@H]2CCCO[C@@H]21` it was -4.08%; in that of `NC(=O)COc1ccc(C2NC(=O)CN2Cc2ccc(Br)cc2)cc1` (stereo not drawn), -7.38%. In the case of `Cn1cc(CN2CC[C@H]3O[C@@H](COCc4cccnc4)CC[C@H]32)cn1` it was -73.8%; in that of `CCCOC1CCCN(C(=O)c2csc(S(N)(=O)=O)c2)C1` (stereo not drawn), -5.45%. In the case of `Nc1cnc(-c2ccc(F)cc2Cl)cn1` it was -136%; in that of `CC(=O)Nc1ccsc1C(=O)Nc1cnc2n1CCCC2`, -4.58%.

In the case of `CCCNC(=O)Cn1c(C)nn(C(C)(C)C)c1=O`, the cytotoxicity at 10 µM was found to be 4.62%.

As for `CC(=O)N(C)C1CCN(C(=O)c2cccc3c2ccn3C)CC1`, the cytotoxicity at 10 µM stood at 1.56%.

Consider `Cn1cnc2cc(NC(=O)c3n[nH]c4c3CCC4)ccc21`, for which the cytotoxicity at 10 µM is -0.806%. Take `CC(C)(C)c1noc(CCCC(=O)N2CCNC(=O)C2)n1`: the cytotoxicity at 10 µM is -4.28%. On to `COCCNC(=O)NCCn1nc(C(F)(F)F)n(C)c1=O`, for which the cytotoxicity at 10 µM is -2.06%. In the case of `Cc1cnc(N(C)Cc2cnc3ccccc3n2)nc1N(C)C` it was 6.7%; in that of `Cc1nc(NS(=O)(=O)c2ccc(F)c(Br)c2)no1`, 6.04%. In the case of `Cc1nccn1C1CCCN(C(=O)c2ccc(N3CCCC3)nn2)C1` (stereo not drawn) it was -11.2%.

For `CS(=O)(=O)NCCCN1CCCC1Cc1ccccc1` (stereo not drawn), the cytotoxicity at 10 µM was -11.7%.

With `CC(C)OCCN1CCc2cncnc2C1`, the cytotoxicity at 10 µM was -7.52%. In the case of `Cn1cc(CN2CC[C@H]3O[C@@H](C(=O)NC4CC4)CC[C@H]32)cn1`, the cytotoxicity at 10 µM is -1.55%. In the case of `O=C(c1ccoc1)N1C[C@@H]2CN(c3ncccn3)C[C@@H]2C1` it was -5.3%. With `CCO[C@H]1C[C@@H](O)C12CCN(C1Cc3ccccc3C1)CC2`, the cytotoxicity at 10 µM amounted to 4.54%.

Turning to `CCn1ccnc1CN1CCCN(C(=O)c2cnn(C)c2)CC1`, the cytotoxicity at 10 µM is -7.25%.

`COC[C@@]12CCO[C@@H]1CCN(C(=O)Cc1ccccc1F)C2`: the cytotoxicity at 10 µM is -7.27%.

In the case of `CCC1CN(C(=O)c2ccccc2N2CCCC2)CCN1C(C)C` (stereo not drawn), the cytotoxicity at 10 µM is -9.78%. As to `Cc1cccc(OCCNC(=O)C(C)S(=O)(=O)c2ccccn2)c1` (stereo not drawn), the cytotoxicity at 10 µM came to 5.76%.

As for `Cc1nnc(CN(C)CC(=O)NC(C)(C)c2ccc(F)cc2)n1C`, the cytotoxicity at 10 µM was -4.25%. In the case of `N#Cc1cccc(S(=O)(=O)NC(=O)COc2ccc3c(c2)CCC3)c1` it was 1.33%; in that of `c1ccc(OCc2noc(CN3CCC(N4CCSCC4)CC3)n2)cc1`, -6.95%; in that of `CC(C)NC(=O)[C@H]1C[C@@H]2[C@@H](C1)OCCN2Cc1ccsc1`, 9.49%. In the case of `Cc1cc(C)n(NC(=O)c2ccc(Cl)cc2Cl)c(=O)c1` it was -7.05%; in that of `Cn1cncc1CN1CCC2(CC1)COCCN(S(C)(=O)=O)C2`, 4.73%; in that of `CC(C)COCC1CN(Cc2ccsc2)Cc2ncn(C)c21` (stereo not drawn), 6.61%. In the case of `Cn1nccc1C(=O)N1CCCC1c1ccc(C(=O)N2CCOCC2)s1` (stereo not drawn) it was -145%. Take `CC(Cn1cccn1)NC(=O)NCc1ccnc(OC2CCCC2)c1` (stereo not drawn): the cytotoxicity at 10 µM was -4.59%.

As for `COCCC1CN(c2nc(-c3ccccc3)nc3c2CCNC3)CCO1` (stereo not drawn), the cytotoxicity at 10 µM was -2.98%. In the case of `CC(C)CCc1n[nH]c(C(=O)O)c1Cl` it was -5.47%. In the case of `Cc1ccc(-c2nc(C(=O)NCC3CCOC3)cs2)cc1` (stereo not drawn) it was -8.32%; in that of `CC(=O)c1cn(CC(=O)NC(C(=O)O)C(C)C)c2ccccc12` (stereo not drawn), 0.415%. With `NC(=O)C1(c2cnccn2)CCCN1Cc1ccc(Cl)c(F)c1` (stereo not drawn), the cytotoxicity at 10 µM was -4%. In the case of `CC(C)(C)c1nnc(CN2CCn3c(nnc3C3CC3)C2)o1` it was 4.45%; in that of `COCCN1CCN(S(=O)(=O)C2CC2)Cc2ccc(C)nc21`, 3.38%. Consider `Cc1ccn(-c2ccccc2NCc2scnc2C)n1`, for which the cytotoxicity at 10 µM turned out to be 7.28%.

With `Fc1ccc(-c2nc(CNC3CCc4ncnn4C3)co2)cc1` (stereo not drawn), the cytotoxicity at 10 µM is -4.2%. In the case of `CCn1cnnc1C1CCN(C(=O)CC(C)n2cccc2)CC1` (stereo not drawn) it was -1.49%; in that of `CC(Cn1cc(Cl)cn1)C(=O)Nc1ccc(CN2CCCCCC2)cc1` (stereo not drawn), 8.66%; in that of `Cc1nc(NC2CCCC2)c2c(n1)c(C)nn2C`, 14.1%.

`Cc1nc(C)n(CC2CCCN2CC(=O)Nc2nncs2)n1` (stereo not drawn): the cytotoxicity at 10 µM is 14.3%.

Consider `Cc1cc(C(=O)NC(C)CC(=O)c2cccs2)n(C)n1` (stereo not drawn), for which the cytotoxicity at 10 µM is -0.0944%. On to `CCCn1ncc(C(=O)N(CCOC)Cc2c(C)nn(CC)c2C)c1C`, for which the cytotoxicity at 10 µM is -4.97%.

On to `COCCn1cc(NC(=O)NCC(c2cccc(F)c2)N(C)C)cn1` (stereo not drawn), for which the cytotoxicity at 10 µM was -5.6%. In the case of `CN1CCC(CCc2ccnc(Nc3cnccn3)c2)CC1` it was -12.6%; in that of `O=C(CCc1ccccc1)NCC1CCN(Cc2ccsc2)CC1`, 5.27%; in that of `COc1ccccc1N1CCN(C(=O)c2ccnc(N(C)C)c2)CC1`, 84.2%.

`CCC(Nc1nc(CCN)nc2ccccc12)c1cccs1` (stereo not drawn): the cytotoxicity at 10 µM was -3.09%.

With `O=C(CSCC1CC1)N1C[C@H]2CC[C@@H](C1)N(Cc1ccccn1)C2=O`, the cytotoxicity at 10 µM was 5%. In the case of `Cc1cc2nc(CO[C@H]3CN(CC4CC4)C[C@H]3F)[nH]c2cc1C` it was 1.04%; in that of `Cn1cc(C2CC(=O)NC23CCN(Cc2ccncc2)CC3)cn1` (stereo not drawn), 13.2%; in that of `CCc1nnc(NC(=O)N(CCOC)Cc2ccc(C)o2)s1`, -18.8%.

As for `c1cc(CN2CCOC3(CCCC3)C2)no1`, the cytotoxicity at 10 µM is -8.29%. In the case of `Cc1nc(N(C)C)ncc1C(=O)N[C@@H]1CCc2ccccc21` it was 5.77%; in that of `N#Cc1ccc(SCCOCCO)c(F)c1`, 0.513%.
